# Measurements: ChEMBL document CHEMBL1123347, “Topical nonsteroidal antipsoriatic agents. 1. 1,2,3,4-Tetraoxygenated naphthalene derivatives” (J Med Chem, 1986)
# What was measured:
# [1] = Partition coefficient (logP); format: physicochemical; conditions: octanol/water
# Method in brief: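 Lipophilicity (log P) measured by 1-octanol-coated reversed-phase HPLC. The mobile phase is pH 7.4 PBS saturated with 1-octanol, run on RP-18 or C-18 packing. A second system is linked to the first through overlapping series. For the most lipophilic analogues that could not be detected, log P is calculated from Free-Wilson-derived substituent constants assuming additivity.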
# Mus musculus = experiment: Compound was tested for inhibition of arachidonic acid induced mouse ear edema at 2 mg of dose; format: functional
# Method in brief: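 Mouse ear edema induced by arachidonic acid (dissolved in acetone at 100 mg/mL). Test agent is applied topically in acetone, 2 mg/0.02 mL per total dose, 60 min before arachidonic acid. Ear edema is read 1 h later as the weight gain of an 8-mm-diameter ear plug. It is compared with acetone-only and arachidonic acid-only controls run in the same experiment. n = 8 per group; percent inhibition is reported as mean.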
# [2] = Statistical significance (p value) compared to positive control by Students t-test; format: ADME
# Method in brief: (§1)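 Same arachidonic acid ear-edema model: 2 mg total topical dose in acetone, given 60 min before arachidonic acid, with 8 animals per group. Edema is measured by ear plug weight 1 h after arachidonic acid. p values come from Student's t-test against the concurrent arachidonic acid positive control. Thresholds are given as + (≤0.05) and so on.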
# [3] = Statistical significance, p values as compared to positive control by students t-test; NS=Not significant; format: ADME; method in brief: as §1
SMILES,logP [1],Inhibition (Mus musculus) [%],Significance [2],Significance [3],Significance ([2]; read-out: Significance)
COc1c(OC)c(OC(=O)C(C)C)c2cc(C)c(C)cc2c1OC(=O)C(C)C,5.3,21,<= 0.001,,
COc1c(OC)c(OC(=O)C(C)(C)C)c2c(C)cccc2c1OC(=O)C(C)(C)C,6.1,10,,Not Active,
COc1c(OC)c(OC(=O)C(C)(C)C)c2ccccc2c1OC(=O)C(C)(C)C,5.69,0,,Not Active,
COc1c(OC)c(OC(C)=O)c2c(NC(C)=O)cccc2c1OC(C)=O,2,6,,Not Active,
CSc1c(SC)c(OC(C)=O)c2cc(Cl)ccc2c1OC(C)=O,,-2,,Not Active,
CCCOc1c(OCCC)c(OC(=O)CCC)c2cc(Cl)ccc2c1OC(=O)CCC,7.6,2,,Not Active,
CCCC(=O)Oc1c(OC)c(OC)c(OC(=O)CCC)c2cc(Cl)ccc12,5.5,58,<= 0.001,,
CCCOc1c(OCCC)c(OC(=O)C(C)(C)C)c2cc(Cl)ccc2c1OC(=O)C(C)(C)C,8.5,16,<= 0.05,,
COc1c(OC)c(OC(C)=O)c2c(OC)cccc2c1OC(C)=O,2.43,47,<= 0.01,,
CCOc1c(OCC)c(OC(=O)C(C)(C)C)c2cc(Cl)ccc2c1OC(=O)C(C)(C)C,7.4,19,<= 0.001,,
CCOc1c(OCC)c(OC(=O)CC)c2cc(Cl)ccc2c1OC(=O)CC,5.2,50,<= 0.001,,
CCCOc1c(OCCC)c(OC(C)=O)c2cc(Cl)ccc2c1OC(C)=O,5.2,50,<= 0.001,,
COc1c(OC)c(OC(=O)C(C)C)c2cc(Cl)ccc2c1OC(=O)C(C)C,5.4,23,<= 0.01,,
CCCC(=O)Oc1c(OC)c(OC)c(OC(=O)CCC)c2ccccc12,4.64,59,<= 0.001,,
COc1ccc2c(OC(=O)C(C)(C)C)c(OC)c(OC)c(OC(=O)C(C)(C)C)c2c1,5.4,3,,Not Active,
COc1c(OC)c(OC(=O)C(C)(C)C)c2cc(C)c(C)cc2c1OC(=O)C(C)(C)C,6.5,6,,Not Active,
COc1c(OC)c(OC(=O)C(C)(C)C)c2cc(Cl)ccc2c1OC(=O)C(C)(C)C,6.6,11,,Not Active,
CCC(=O)Oc1c(OC)c(OC)c(OC(=O)CC)c2c(C)cccc12,3.9,24,<= 0.01,,
COc1c(OC)c(OC(=O)c2ccccc2)c2cc(Cl)ccc2c1OC(=O)c1ccccc1,6.7,18,<= 0.05,,
COc1c(OC)c(OC(C)=O)c2cc(Br)ccc2c1OC(C)=O,3.39,42,<= 0.001,,
CCCC(=O)Oc1c(Oc2ccccc2)c(Oc2ccccc2)c(OC(=O)CCC)c2cc(Cl)ccc12,7.7,-5,,Not Active,
COc1c(OC)c(OC(=O)C(C)C)c2ccccc2c1OC(=O)C(C)C,4.61,53,<= 0.001,,
CC(C)Oc1c(OC(C)C)c(OC(=O)C(C)(C)C)c2cc(Cl)ccc2c1OC(=O)C(C)(C)C,7.9,26,<= 0.001,,

SMILES,logP [1],Inhibition (Mus musculus) [%],Significance [2],Significance [3],Significance ([2]; read-out: Significance)
COc1c(OC)c(OC(C)=O)c2ccccc2c1OC(C)=O,2.39,19,<= 0.05,,
COc1c(OC)c(OC(C)=O)c2c(Cl)cccc2c1OC(C)=O,3.16,11,,Not Active,
COc1c(OC)c(OC(=O)C(C)C)c2c(C)cccc2c1OC(=O)C(C)C,5,12,,Not Active,
CCCOc1c(OCCC)c(OC(=O)CC)c2cc(Cl)ccc2c1OC(=O)CC,6.4,30,<= 0.001,,
CCC(=O)Oc1c(OC)c(OC)c(OC(=O)CC)c2cc(OC)ccc12,3.28,49,<= 0.01,,
COc1c(OC)c(OC(C)=O)c2cc(F)ccc2c1OC(C)=O,2.75,40,<= 0.001,,
CCC(=O)Oc1c(OC)c(OC)c(OC(=O)CC)c2cc(C)ccc12,3.9,39,<= 0.001,,
CCC(=O)Oc1c(OC)c(OC)c(OC(=O)CC)c2cc(C)c(C)cc12,4.2,26,<= 0.001,,
CCCCOc1c(OCCCC)c(OC(C)=O)c2cc(Cl)ccc2c1OC(C)=O,5.9,23,<= 0.01,,
COc1c(OC)c(OC(C)=O)c2cc(C)c(C)cc2c1OC(C)=O,3.14,19,<= 0.001,,
CCOc1c(OCC)c(OC(C)=O)c2cc(Cl)ccc2c1OC(C)=O,4,38,<= 0.001,,
COc1c(OC)c(OC(C)=O)c2c(Sc3ccccc3)cccc2c1OC(C)=O,4.2,42,<= 0.001,,
COc1c(OC)c(OC(C)=O)c2c(C)cccc2c1OC(C)=O,2.8,22,,,< 0.001
COc1c(OC)c(OC(C)=O)c2cc(C)ccc2c1OC(C)=O,2.86,40,<= 0.001,,
CCC(=O)Oc1c(OC)c(OC)c(OC(=O)CC)c2cc(Cl)ccc12,4.3,49,<= 0.001,,
COc1c(OC)c(OC(C)=O)c2c(C#N)cccc2c1OC(C)=O,2.51,24,<= 0.01,,
COc1ccc2c(OC(C)=O)c(OC)c(OC)c(OC(C)=O)c2c1,2.39,53,<= 0.001,,
CCC(=O)Oc1c(OC)c(OC)c(OC(=O)CC)c2ccccc12,3.44,33,<= 0.01,,
CCOc1c(OCC)c(OC(=O)C(C)C)c2cc(Cl)ccc2c1OC(=O)C(C)C,6.4,11,<= 0.05,,
COc1c(OC)c(OC(=O)C(C)(C)C)c2c(OC)cccc2c1OC(=O)C(C)(C)C,5.6,29,<= 0.01,,
CC(=O)Oc1c(OC(C)C)c(OC(C)C)c(OC(C)=O)c2cc(Cl)ccc12,4.6,19,<= 0.001,,
CCCOc1c(OCCC)c(OC(=O)C(C)C)c2cc(Cl)ccc2c1OC(=O)C(C)C,7.5,28,<= 0.01,,
CCC(=O)Oc1c(OC)c(OC)c(OC(=O)CC)c2c(OC)cccc12,3.44,57,<= 0.001,,
